Compound activity as filed in PubChem.
The full list was thinned out, with hits kept by preference.
HSF1 inh – HSF1 inhibitors in luciferase reporter cells, primary screen, cell-based, NIH3T3, luminescence | NIH3T3-HGL HSE-luciferase, MG132-induced, luminescence 8 h; hits give low values | activity change, negative = inhibition, % at 7.5 µM (by protocol) | actives 0.77% (n = 300,000) | AID 2098, 2009;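 active means more than half of replicate wells show activity change below -50%, luminescence cut by over half; inconclusive means some wells, but at most half, below -50%; inactive means no replicate well below -50%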;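 further: luciferase reports HSF-1 transcriptional activity via heat shock element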
Lmaj promast – Leishmania major promastigote growth inhibition, primary screen | Leishmania major promastigotes, resazurin fluorescence viability | inhibition, % at 10 µM | actives 9% (n = 200,000) | AID 1063, 2008; in the data active means inhibition above about 50%;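 further: promastigotes grown with compound for 44 hours at 28 °C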
T cruzi repl – inhibitors of intracellular T. cruzi growth, primary screen, luminescence, NIH3T3 host cells; AID 1885, 2009; T. cruzi beta-gal in NIH3T3, 90 h; inhibition, % (concentration not given with the values); actives 1.4% (n = 300,000);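 active means mean inhibition across valid replicates above about 55%, limit read from the data; inconclusive means mean below that limit but half or more replicates reach it; inactive means mean below it, under half of replicates reach it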;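 further: signal also drops with host cell toxicity which is not excluded here; higher percent means less beta-gal luminescence so fewer parasites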
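assay system = mouse NIH/3T3 fibroblasts infected with β-gal-expressing T. cruzi Tulahuen C4 | input = 5,000 NIH/3T3 host cells per well | buffer or medium = DMEM plus 2% FBS | timing = 3 h host attachment, then at least 90 h co-culture | measured by = GalScreen luminescence, 60 min | evaluation = luminescence reflecting intracellular parasite burden, expressed as percent inhibition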
Hsp70 act – Hsp70 transcriptional activators, primary screen, cell-based, HeLa, Hsp70 promoter luciferase, luminescence, 10 µM; actives 0.04% (n = 200,000); AID 1203, 2008; activation, % at 10 µM; HeLa Hsp70 promoter luciferase reporter; scaled: vehicle 0, proteasome-inhibitor control 100%;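 active means activation above the mean across all tested compounds plus 3 SD, cutoff set per campaign, cut at about 5.5% in these data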
HSF1 activator – HSF-1 activators, primary screen, NIH3T3-HGL cells, MG132 stress, luminescence, single point; NIH3T3-HGL HSF-1 luciferase reporter, 8 h; 100% = twice DMSO control signal; activation, % at 9 µM; actives 1.7% (n = 300,000);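 active means mean replicate activation of at least 50% with a set share of replicates each reaching 50%; inconclusive means only one of those two conditions met; inactive means mean below 50% and too few replicates reaching it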
Of the large screens only hits and unclear results are named; the others gave an inactive call.

CCCCc1c(O)nc(SCC(=O)c2ccccc2)n(-c2ccccc2OC)c1=O	none (no result: Lmaj promast, Hsp70 act)
Cc1ccc(Cl)cc1NC(=O)C[n+]1ccc(Cc2ccc([N+](=O)[O-])cc2)cc1	HSF1 activator 65
CSc1ccccc1C(=O)OCC(=O)NC1CCS(=O)(=O)C1 (stereo not given)	none
Cc1csc(=Nc2c(C)n(C)n(-c3ccccc3)c2=O)n1Cc1ccccc1	none (no result: HSF1 inh, HSF1 activator)
O=C(NCCc1nc2ccccc2[nH]1)/C(=C/c1ccc(F)cc1)NC(=O)c1ccco1	HSF1 activator 64 (no result: Lmaj promast, Hsp70 act)
CCC(Sc1nnc(-c2ccco2)n1C)C(=O)Nc1nnc(C)s1 (stereo not given)	none (no result: Lmaj promast, Hsp70 act)
c1csc(CSc2nc3ccccc3s2)c1	HSF1 activator 55.6
Cc1cnn(-c2cc(N/N=C/c3cccc(F)c3)ncn2)c1	HSF1 activator 56
CCOC(=O)c1c(C)[n+](-c2ccc(C)cc2)c(CC)c2cc(OC)c(OC)cc12	T cruzi repl 55 (no result: Lmaj promast, Hsp70 act)
CN(C)c1ccc(C(c2ccc(N(C)C)cc2)c2ccc([N+](=O)[O-])cc2)cc1	none (no result: Lmaj promast, Hsp70 act)
CCN(CC)S(=O)(=O)c1ccc2c(c1)nc(CCC(=O)OCC(=O)Nc1c(F)cccc1F)n2C	none
O=C(Cc1ccccc1)Nc1nc(-c2cccs2)cs1	none
CC(C)C(NC(=O)CN1C(=O)c2ccccc2C1=O)c1ccccc1 (stereo not given)	none (no result: Lmaj promast, Hsp70 act)
Cc1cccnc1NC(=S)NC(=O)/C=C/c1ccco1	HSF1 activator inconclusive
CCOC(=O)c1sc(NC(=O)CSc2n[nH]c(-c3ccncc3)n2)c(C#N)c1C	none
COc1cc(Cl)c(C)cc1NC(=O)CSc1cc(Cl)ccc1Cl	none
COc1cc(-c2nc(-c3ccc4c(c3)-c3ccccc3S4(=O)=O)c(-c3ccccc3)[nH]2)cc(OC)c1OC	Lmaj promast 99, T cruzi repl 59
CC1CCCN(CCC(=O)Nc2ccccc2)C1 (stereo not given)	none
Cc1cc(NC(=O)CCC(=O)N(CC(=O)NCC2CCCO2)c2ccc(C)c(C)c2)no1 (stereo not given)	none (no result: Lmaj promast, Hsp70 act)
Fc1ccccc1NC(=S)NN(Cc1ccccc1)c1ccccc1	none
O=C(NC1CCCCC1)c1cc(-c2ccc(F)cc2)on1	HSF1 activator 53.8 (no result: Lmaj promast, Hsp70 act)
Cn1cc(CN2CCCCC2CO)c(-c2ccc(Oc3ccccc3)cc2)n1 (stereo not given)	Lmaj promast 63.2
CCc1ccc2[nH]c(O)c(N=Nc3nc(-c4ccccc4)cs3)c2c1	HSF1 inh -89.0
O=C(c1c[nH]c(C(=O)C(Cl)(Cl)Cl)c1)c1ccc(F)cc1Cl	Lmaj promast 71
Cc1cccc(OCCC(=O)Nc2ccc(F)c(Cl)c2)c1	Lmaj promast 65
O=S(=O)(/N=C(/Nc1cccc2ccccc12)c1ccccc1)c1ccccc1	none (no result: Lmaj promast, Hsp70 act)
Cc1ccc(C(=O)N/N=c2\sc3ccccc3n2C)cc1	HSF1 activator inconclusive
CCOc1cc(/C=N/NC(=O)Cn2nc([N+](=O)[O-])cc2C)cc(Br)c1OCc1ccccc1C	T cruzi repl 57, HSF1 activator 71
CCOC(=O)c1c(C)[nH]c(C)c1C(=O)COC(=O)c1cccc(S(=O)(=O)N(CC)CC)c1	Lmaj promast 98.5
CN1CCC(N(C)C(=S)Nc2ccc(SC(F)F)cc2)CC1	Lmaj promast 76
O=C(Nc1cccn(Cc2c(F)cccc2Cl)c1=O)NC1CCCCC1	Lmaj promast 80, HSF1 activator inconclusive
Cc1cc(N/N=C/c2ccc(Cl)cc2Cl)nc(NCc2ccccc2)n1	Lmaj promast 62
COc1ccc(/C=N/N2CCN(c3ccc(Cl)cc3)CC2)cc1	none (no result: Lmaj promast, Hsp70 act)
CCOC(=O)CSc1nc2cccnc2n1C	none
COCC1CCCCN1C(=O)c1cc(COc2ccc3ncccc3c2)on1 (stereo not given)	HSF1 inh -71.7 (no result: Lmaj promast, Hsp70 act)
FC(F)(F)c1ccccc1NC(=S)NC1CCN(Cc2ccccc2)CC1	Lmaj promast 76
COc1ccccc1OCCSc1nc2ccccc2n1CC(O)CO (stereo not given)	none (no result: Lmaj promast, Hsp70 act)
O=C(Nc1ccc(NC(=O)c2ccco2)c(Cl)c1)c1ccccc1	none
CCCCCc1ccc(-c2nnc(N)s2)cc1	HSF1 activator inconclusive
CC(=O)c1ccc(OCCn2cnc3ccccc32)cc1	Lmaj promast 51
CC(C)=C(NC(=O)c1ccccc1)C(=O)Nc1cccc(C)c1	none (no result: Lmaj promast, Hsp70 act)
CCCN1CCN(c2ncnc3c2nnn3Cc2ccccc2)CC1	Lmaj promast 97
CCOc1ccc(S(=O)(=O)NCc2cccnc2)c2ccccc12	none (no result: Lmaj promast, Hsp70 act)
COc1ccc(S(=O)(=O)N2CCC(N3CCCCC3)CC2)cc1	Lmaj promast 92
COc1ccc(C[C@H]2CN3C(=NC[C@@H]3C(C)C)N2CCNC(=O)c2ccc(C)c(Br)c2)cc1	Lmaj promast 99
Nc1cnn(Cc2ccccc2F)c1	Lmaj promast 100.2
CC1CCC(NC(=O)CCC(=O)N2CC(C)Oc3ccccc32)CC1 (stereo not given)	none (no result: Lmaj promast, Hsp70 act)
S=C1NC2(CCS1)Oc1ccccc1C1CC(c3ccccc3)=NN12 (stereo not given)	none (no result: Lmaj promast, Hsp70 act)
COc1cc(C2C(C#N)=C(N)OC3=C2C(=O)CC(C)(C)C3)ccc1OC(=O)N1CCOCC1 (stereo not given)	none
CN(Cc1ccccc1F)c1ccc(S(=O)(=O)N2CCCC2)cn1	Lmaj promast 98
CC[C@H]1OC(=O)[C@H](C)[C@@H](O[C@H]2C[C@@](C)(OC)[C@@H](O)[C@H](C)O2)[C@H](C)[C@@H](O[C@@H]2O[C@H](C)C[C@H](N(C)C)[C@H]2O)[C@](C)(O)C[C@@H](C)C(=NOCOCCOC)[C@H](C)[C@@H](O)[C@]1(C)O	none (no result: Lmaj promast, Hsp70 act)
O=C(N/N=C/c1cn(-c2ccccc2)nc1-c1cc2ccccc2o1)c1ccncc1	none
COc1ccc(Nc2oc(-c3ccc(OC)cc3)nc2C#N)cc1	HSF1 activator 68 (no result: Lmaj promast, Hsp70 act)
N=c1c(-c2nc3ccccc3[nH]2)cc(C(=O)c2ccco2)nn1-c1ccccc1	Lmaj promast 100.3
Cn1c2ccccc2c(=O)c2c(=O)n(Cc3ccco3)c(-c3ccc(Cl)cc3Cl)nc21	T cruzi repl 63.8 (no result: Lmaj promast, Hsp70 act)
O=C(CN(Cc1ccc(F)cc1)C(=O)C1CSC(=O)C1)NC1CCCCC1 (stereo not given)	Lmaj promast 98.5
Cc1cc(=O)c2n(Cc3ccccc3Cl)nc[n+]2[nH]1	HSF1 activator 91
CC(=O)c1cccc(NC(=O)COC(=O)c2n[nH]c3ccccc23)c1	none
CCOc1ccc(S(=O)(=O)N2CCC(C(=O)NCc3cccnc3)CC2)cc1C	none (no result: Lmaj promast, Hsp70 act)
CCN(CC)S(=O)(=O)c1cc(NS(=O)(=O)c2cc(Cl)ccc2Cl)ccc1C	Lmaj promast 51.0
CC1(C)CC(=O)C=C(NC2=CC3OC(c4ccccc4)OCC3OC2=O)C1 (stereo not given)	HSF1 activator 116
C[C@]12CCC(O)CC1=CCC1C2CC[C@]2(C)/C(=N\NC(N)=S)CCC12 (stereo not given in full)	T cruzi repl 66 (no result: Lmaj promast, Hsp70 act)
